TDP2 absorb – TDP2 (human) inhibition, absorbance primary screen. O95551. recombinant TDP2, T5PNP hydrolysis, p-nitrophenol absorbance 415 nm. inhibition, % at 12.8 µM. 370,000 compounds, 0.34% hits. AID 720702;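 active = inhibition above the mean of all tested compounds plus 3 SD, set per campaign, cut at about 25% in these data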;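 note: 0% = DMSO with enzyme and 100% = buffer with substrate but no TDP2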
Target sequence (O95551 whole entry, looked up): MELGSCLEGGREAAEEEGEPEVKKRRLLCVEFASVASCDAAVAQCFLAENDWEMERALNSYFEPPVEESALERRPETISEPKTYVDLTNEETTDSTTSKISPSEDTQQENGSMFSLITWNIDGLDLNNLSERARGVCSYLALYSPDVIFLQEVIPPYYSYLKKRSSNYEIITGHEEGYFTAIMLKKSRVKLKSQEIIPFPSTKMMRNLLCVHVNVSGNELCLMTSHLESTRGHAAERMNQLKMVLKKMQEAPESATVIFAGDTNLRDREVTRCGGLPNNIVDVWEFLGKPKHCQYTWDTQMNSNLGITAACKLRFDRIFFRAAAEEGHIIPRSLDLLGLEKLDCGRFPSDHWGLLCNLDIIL
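Evaluation: % inhibition relative to enzyme-containing and enzyme-free wells. Material: recombinant human TDP2. Benchmarks: enzyme-free and DMSO wells. Timing: enzyme reaction with compound for 2 h at 37 °C. Compound dosing: 12.8 µM only. Measured by: p-Nitrophenol epi absorbance. Reagent: T5PNP substrate at 5 mM, a TopII-DNA adduct mimic. Replication: single well per compound.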
SIAE inh – human SIAE inhibition, primary screen; 370,000 compounds, 0.69% hits; inhibition, % at 9.66 µM; AID 1053197; SIAE FP-Rh probe binding, fluorescence polarization;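 active = inhibition above a cutoff: mean of compounds within the control limits plus 3 SD of those, cut at about 17% in these data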;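 note: 0% = plate median of compound wells and 100% = probe without SIAE protein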
LEDGF integ inh – blocks HIV-1 LEDGF/p75-dependent DNA integration; AID 743269; inhibition, % at 3.7 µM; TR-FRET IN-LEDGF/p75 DNA integration, Eu/Cy5; 370,000 compounds, 0.64% hits;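 active = inhibition above the screen-wide mean plus 3 SD, cut at about 13% in these data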;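 note: signal is the Cy5 over europium emission ratio at 671 and 618 nm; 0% = plate median of compound wells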
ABHD4 inh – ABHD4 (mouse) inhibition, primary FP screen; Q8VD66; purified mABHD4, FP-Rh probe fluorescence polarization; inhibition, % at 8.92 µM; 370,000 compounds, 0.54% hits; AID 720543;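 active = inhibition exceeding the mean over every tested compound plus 3 SD, cut at about 30% in these data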;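 note: 0% = plate median of compound wells and 100% = S159A mutant with DMSO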
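System: mouse ABHD4 enzyme, wild type / Medium: HEPES pH 7.0, NaCl, Pluronic buffer / Reagent: FP-Rh activity-based fluorescent probe / Control set: S159A mutant high control, sample median low control / Detection: fluorescence polarization with parallel and perpendicular emission, 525/598 nm / Schedule: 45 min + 60 min at 25 °C / Compound dosing: 8.92 µM, single dose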
HTRA1 inhibitor – blocks human HTRA1 serine peptidase; Q92743; recombinant HTRA1, FP-rhodamine activity-based probe, fluorescence polarization; inhibition, % at 5.96 µM; 340,000 compounds, 0.5% hits; AID 504803; in the data active = inhibition above about 36%;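 note: 0% = enzyme with DMSO and 100% = wells lacking enzyme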
TCR CD3 inh – human TCR-CD3 binding inhibition | 360,000 compounds, 0.37% hits | TAMRA-labeled TCR probe fluorescence, biochemical | AID 651800 | inhibition, % at 9.4 µM; in the data active = inhibition above about 19%;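 note: recombinant mutant TCR 2C K166C tagged with TAMRA read by polarization; 0% = receptor in buffer alone and 100% = receptor with positive control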
IN multimer act – HIV-1 integrase multimerization activation, counter-screen. shares compounds with LEDGF integ inh. TR-FRET HIV-1 integrase multimerization, biochemical. activation, % at 7.7 µM. 2,000 compounds, 17% hits. AID 1053131; in the data active = activation above about 8.9%
TRFRET interf – TR-FRET optical interference, LEDGF/p75 integration counter-screen | shares compounds with LEDGF integ inh | 2,000 tested, under 10 active | TR-FRET optical interference counterscreen, HIV-1 IN multimerization | inhibition, % at 7.7 µM;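 active = inhibition above the mean over all tested compounds plus 3 SD, which no compound reached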;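 note: 0% = integrase with antibodies and DMSO and 100% = antibodies without integrase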
LEDGF integ conf – confirmation of HIV-1 LEDGF/p75-dependent integration inhibitors | 2,000 compounds, 36% hits | shares compounds with LEDGF integ inh | AID 1053136 | inhibition, % at 3.7 µM | TR-FRET LEDGF/p75-dependent HIV-1 integration, biochemical; in the data active = inhibition above about 14%
* hit, by the source's call; . = not tested or not shown. The list is not random: actives were taken first. Their share in the collection is about 2.2%.

SMILES	TDP2 absorb	SIAE inh	LEDGF integ inh	ABHD4 inh	HTRA1 inhibitor	TCR CD3 inh	IN multimer act	TRFRET interf	LEDGF integ conf
Cc1ccc(OCCn2c(CCNC(=O)c3ccc(F)cc3F)nc3ccccc32)cc1	0.2	-4.9	2.9	-13.8	.	.	.	.	.
Cc1ccc(-c2cc(C(=O)NN=Cc3ccc(N(C)C)cc3)[nH]n2)cc1C	-2.8	2.0	2.2	1.4	.	.	.	.	.
Cc1ccc(/C=C/C(=O)Nc2cccc3cccnc23)o1	-0.1	-4.1	14.4*	22.1	22.2	0.3	2.3	-8.4	1.4
O=C(Nc1cccs1)Nc1ccccc1Cl	-6.6	0.1	14.7*	-1.1	-4.2	3.4	3.9	-19.7	5.7
N#Cc1nc(-c2cccs2)oc1NCc1ccccc1	-0.1	4.3	14.4*	-5.0	-26.0	1.8	4.5	-16.8	16.8*
C[C@@H]1CN([C@@H](C)CO)S(=O)(=O)c2ccc(Br)cc2O[C@H]1CN(C)C(=O)C1CCOCC1	-0.6	-2.5	-0.1	5.4	3.4	-4.3	.	.	.
O=C(NCCc1ccccc1)c1ccc(Sc2ccccc2Cl)c([N+](=O)[O-])c1	5.1	5.5	3.6	-0.6	.	.	.	.	.
CCOC(=O)CCCCC(=O)c1[nH]c(=O)[nH]c1CSc1nc(C)cc(C)n1	-13.8	-11.3	26.1*	-4.5	-5.9	7.7	-1.1	3.8	19.2*
COc1ccc(OC)c(NC(=O)c2cc(S(=O)(=O)NCc3ccco3)ccc2F)c1	-7.6	0.0	-0.1	1.7	-17.4	-1.5	.	.	.
COCCCN1C(=O)[C@H](CC(=O)N2CCSCC2)[C@]2(C(=O)OC)CCCCC=C12	10.9	2.5	-5.0	4.5	.	.	.	.	.
Cc1ccc(CNC(=O)c2cc3c(=O)n4ccccc4nc3n(Cc3ccco3)c2=N)cc1	-8.5	-9.4	15.5*	2.7	-44.1	8.3	9.2*	-33.3	21.2*
c1ccc(CSc2nnnn2-c2ccccc2)cc1	-6.0	8.1	7.1	-7.0	0.0	-1.2	.	.	.
COC(=O)C1CN(C(=O)OC(C)(C)C)C2=C1C(=O)CC(C)(C(=O)OC(C)(C)C)C2 (configuration not stated)	5.9	6.5	-2.5	3.2	.	.	.	.	.
CS(=O)(=O)N1CCN(c2ccc(NC(=O)CSc3ccc(Cl)cc3)cc2)CC1	2.7	-3.6	63.4*	2.1	-1.7	4.7	-1.6	8.3	-1.1
O[C@H](COc1ccc(F)cc1)CN1CCC(C(O)(c2ccccc2)c2ccccc2)CC1	-4.7	-11.4	2.1	-1.8	.	.	.	.	.
CCOC(=O)CCCCC(=O)c1[nH]c(=O)[nH]c1CN1CCOCC1	-1.5	4.9	17.4*	-4.0	-7.5	-0.4	0.3	-1.4	12.9
CCCCOCC1CN(Cc2ccccc2OC)S(=O)(=O)c2cc(Cl)ccc2O1 (configuration not stated)	-4.1	-7.9	2.0	-10.6	.	3.0	.	.	.
CC(C)CC(C(=O)Nc1oc(-c2ccco2)c(-c2ccco2)c1C#N)N1C(=O)c2ccccc2C1=O (configuration not stated)	1.0	-7.5	17.4*	21.6	-2.7	-3.5	1.8	-9.2	8.8
CC(=C/c1ccco1)/C=N/NC(=O)Cc1cccn1C	-1.7	15.5	20.9*	5.3	5.2	-3.1	-1.3	4.7	9.8
COCCCNC(=O)C[C@H]1C[C@@]2(C(=O)OC)C(=C[C@H](C(C)C)O[C@@H]2C2CC2)N(Cc2ccc3c(c2)OCO3)C1=O	4.5	3.3	2.5	2.2	.	.	.	.	.
Cc1ccccc1NC(=O)OCCN1CCCC12CCC(c1ccccc1)CC2 (configuration not stated)	-6.2	0.8	4.5	3.9	.	.	.	.	.
Cc1ncc([N+](=O)[O-])n1CC(=O)Nc1cc(Cl)ccc1Cl	-0.1	1.1	52.4*	6.1	-6.6	2.5	-0.7	3.4	-2.0

Screens deposited in PubChem by The Scripps Research Institute Molecular Screening Center.
